Measured values from ChEMBL document CHEMBL1152911, “Synthesis and biological activities of a pH-dependently activated water-soluble prodrug of a novel hexacyclic camptothecin analog” (Bioorg Med Chem Lett, 2009).
Calls of active or inactive are those of the source. No cut-off for these calls is given here.

What was measured:
[1] = Stability of compound in pH 2 phosphate buffer at room temperature assessed as prodrug remaining after conversion into active drug CH0793076 after 3 hrs; format: physicochemical; settings: pH 2, 3 h
[2] = Stability of compound in pH 5 phosphate buffer at room temperature assessed as prodrug remaining after conversion into active drug CH0793076 after 3 hrs; format: physicochemical; settings: pH 5, 3 h
[3] = Stability of compound in pH 7.4 phosphate buffer at room temperature assessed as prodrug remaining after conversion into active drug CH0793076 after 3 hrs; format: physicochemical; settings: pH 7.4, 3 h
Plasma [4] = assay: Stability in mouse plasma assessed as time required for conversion into active drug CH0793076; format: ADME, cell-free
Plasma [5] = assay: Stability in rat plasma assessed as time required for conversion into active drug CH0793076; format: ADME, cell-free
How it was run: (§1)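 ¹⁴C-labelled prodrug was incubated in plasma of the stated species. Formation of ¹⁴C-labelled active drug was followed over an incubation time course of 0–3 min.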

Plasma [6] = assay: Stability in dog plasma assessed as time required for conversion into active drug CH0793076; format: ADME, cell-free, Canis lupus familiaris; how it was run: as §1
Plasma [7] = assay: Stability in monkey plasma assessed as time required for conversion into active drug CH0793076; format: ADME, cell-free, Macaca mulatta; settings: rhesus monkey
[8] = Solubility in water; format: physicochemical
HCT-116 [9] = assay: Antitumor activity against human BCRP-negative HCT116 cells xenografted in mouse at MTD of 47 mg/kg, iv administered as bolus once per week for 3 weeks; format: functional, organism-based; set-up: dose 47 mg/kg
HCT-116 [10] = assay: Antitumor activity against human BCRP-negative HCT116 cells xenografted in mouse at MTD of 100 mg/kg, iv administered as bolus once per week for 3 weeks; format: functional, organism-based; set-up: dose 100 mg/kg
NCI-H460 [11] = assay: Antitumor activity against human BCRP-positive NCI-H460 cells xenografted in mouse at MTD of 47 mg/kg, iv administered as bolus once per week for 3 weeks; format: functional, organism-based; set-up: dose 47 mg/kg
NCI-H460 [12] = assay: Antitumor activity against human BCRP-positive NCI-H460 cells xenografted in mouse at MTD of 100 mg/kg, iv administered as bolus once per week for 3 weeks; format: functional, organism-based; set-up: dose 100 mg/kg
[13] = Toxicity in mouse administered as bolus iv injection once per week for 3 weeks; format: organism-based; settings: in vivo

Structure (SMILES)	Stability [1]	Stability [2]	Stability [3]	further results
CCCCCN1C=Nc2cccc3nc4c(c1c23)Cn1c-4cc2c(c1=O)COC(=O)[C@@]2(CC)OC(=O)CN(C)C(=O)CNC.Cl	95%	83%	0%	
CCCCCN1C=Nc2cccc3nc4c(c1c23)Cn1c-4cc2c(c1=O)COC(=O)[C@@]2(CC)OC(=O)CN(C)C(=O)CN.Cl	100%	83%	0%	Stability (Plasma [4]): < 1 min; Stability (Plasma [5]): < 1 min; Stability (Plasma [6]): < 1 min; Stability (Plasma [7]): < 1 min; solubility [8]: > 10 mg/mL; Activity (HCT-116 [9]): Active; Activity (HCT-116 [10]): Active; Activity (NCI-H460 [11]): Active; Activity (NCI-H460 [12]): Active; MTD at 504 h [13]: 47 mg/kg
CCCCCN1C=Nc2cccc3nc4c(c1c23)Cn1c-4cc2c(c1=O)COC(=O)[C@@]2(CC)OC(=O)CN(C)C(=O)C(C)(C)N.Cl	78%	0%	0%	
CCCCCN1C=Nc2cccc3nc4c(c1c23)Cn1c-4cc2c(c1=O)COC(=O)[C@@]2(CC)OC(=O)OCCS(=O)(=O)CCN.Cl	100%	96%	4%	
CCCCCN1C=Nc2cccc3nc4c(c1c23)Cn1c-4cc2c(c1=O)COC(=O)[C@@]2(CC)OC(=O)CNC(=O)CN.Cl		100%	47%	
CCCCCN1C=Nc2cccc3nc4c(c1c23)Cn1c-4cc2c(c1=O)COC(=O)[C@@]2(CC)OC(=O)OCCS(=O)(=O)C[C@H](N)C(=O)OCC.Cl	100%	68%	43%	
CCCCCN1C=Nc2cccc3nc4c(c1c23)Cn1c-4cc2c(c1=O)COC(=O)[C@@]2(CC)OC(=O)CNC(=O)CNC.Cl	100%	100%	73%	
CCCCCN1C=Nc2cccc3nc4c(c1c23)Cn1c-4cc2c(c1=O)COC(=O)[C@@]2(CC)OC(=O)[C@H](C)N(C)C(=O)CN.Cl	99%	47%	0%	
